Converted amounts (≈) assume the structure as drawn.
Experiments:
[1] = Inhibition of soybean lipoxygenase assessed as inhibition of sodium linolate conversion to 13-hydroperoxylinoleic acid after 4 mins by spectrophotometry; set-up: species or system Glycine max; details: read-out: IC50
Aspergillus niger [2] = assay: Fungicidal activity against Aspergillus niger ATCC 6275 after 72 hrs by serial subcultivation method; format: functional; details: ATCC 6275, 72 h
Bacillus cereus [3] = assay: Bactericidal activity against Bacillus cereus clinical isolate after 72 hrs by serial subcultivation method; format: functional
Talaromyces funiculosus [4] = assay: Fungicidal activity against Penicillium funiculosum ATCC 36839 after 72 hrs by serial subcultivation method; format: functional; details: ATCC 36839, 72 h
Trichoderma viride [5] = assay: Fungicidal activity against Trichoderma viride IAM 5061 after 72 hrs by serial subcultivation method; format: functional; details: IAM 5061, 72 h
Aspergillus flavus [6] = assay: Fungicidal activity against Aspergillus flavus ATCC 9643 after 72 hrs by serial subcultivation method; format: functional; details: ATCC 9643, 72 h
Bacillus cereus [7] = assay: Antibacterial activity against Bacillus cereus clinical isolate after 24 hr by microdilution test; format: functional
Method in brief: (§1)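 Broth microdilution in LB medium, about 1.0×10^4 cfu per well; compounds from 1 mg/ml stocks in 5% DMSO. Incubated 24 h. MIC is the lowest concentration with no visible growth under a binocular microscope. Run in duplicate, repeated three times.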

Escherichia coli [8] = assay: Bactericidal activity against Escherichia coli ATCC 35210 after 72 hrs by serial subcultivation method; format: functional; details: ATCC 35210, 72 h
Staphylococcus aureus [9] = assay: Antibacterial activity against Staphylococcus aureus ATCC 6538 after 24 hr by microdilution test; format: functional; details: ATCC 6538, 24 h; method in brief: as §1
Penicillium ochrochloron [10] = assay: Antifungal activity against Penicillium ochrochloron ATCC 9112 after 72 hrs by serial dilution technique; format: functional; details: ATCC 9112, 72 h
Method in brief: (§2)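 Serial dilution in malt broth; compounds from 1 mg/ml stocks in 5% DMSO; 72 h at 28 °C. MIC is the lowest concentration with no visible growth under a binocular microscope. Run in duplicate, repeated three times.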

[11] = biological target: T1, Prostaglandin G/H synthase 1 (Ovis aries) (UniProt P05979); assay: Inhibition of ovine COX1 assessed as inhibition of PGF2a production by enzyme immunoassay; set-up: concentration or dose not given beside the values; details: concentration not given here
T1 sequence (whole entry): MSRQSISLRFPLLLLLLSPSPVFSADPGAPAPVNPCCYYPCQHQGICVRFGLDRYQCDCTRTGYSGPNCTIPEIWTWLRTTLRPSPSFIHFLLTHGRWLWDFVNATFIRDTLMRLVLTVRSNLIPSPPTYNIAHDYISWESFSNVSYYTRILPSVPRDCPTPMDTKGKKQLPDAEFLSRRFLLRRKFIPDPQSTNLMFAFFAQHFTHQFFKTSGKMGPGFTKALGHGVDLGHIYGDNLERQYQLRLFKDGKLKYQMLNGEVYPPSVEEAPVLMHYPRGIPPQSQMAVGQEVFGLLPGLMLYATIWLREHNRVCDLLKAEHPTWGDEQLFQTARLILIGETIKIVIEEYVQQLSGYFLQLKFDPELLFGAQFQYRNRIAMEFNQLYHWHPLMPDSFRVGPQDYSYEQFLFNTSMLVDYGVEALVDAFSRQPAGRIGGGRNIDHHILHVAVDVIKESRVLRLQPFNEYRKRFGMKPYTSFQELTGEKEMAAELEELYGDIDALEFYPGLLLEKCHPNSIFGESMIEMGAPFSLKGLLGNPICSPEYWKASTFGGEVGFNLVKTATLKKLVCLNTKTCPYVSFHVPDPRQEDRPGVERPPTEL
Method in brief: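 Ovine COX-1 from a commercial screening kit, tested with 0.1 µM arachidonic acid, which is below the saturating level. COX-derived PGH2 is reduced by SnCl2 to PGF2a, quantified by enzyme immunoassay with a broad prostaglandin antibody. At least triplicate.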

Aspergillus flavus [12] = assay: Antifungal activity against Aspergillus flavus ATCC 9643 after 72 hrs by serial dilution technique; format: functional; details: ATCC 9643, 72 h; method in brief: as §2
Micrococcus flavus [13] = assay: Bactericidal activity against Micrococcus flavus ATCC 10240 after 72 hrs by serial subcultivation method; format: functional; details: ATCC 10240, 72 h
Listeria monocytogenes [14] = assay: Bactericidal activity against Listeria monocytogenes NCTC 7973 after 72 hrs by serial subcultivation method; format: functional; details: NCTC 7973, 72 h
Aspergillus fumigatus [15] = assay: Fungicidal activity against Aspergillus fumigatus after 72 hrs by serial subcultivation method; format: functional
Talaromyces funiculosus [16] = assay: Antifungal activity against Penicillium funiculosum ATCC 36839 after 72 hrs by serial dilution technique; format: functional; details: ATCC 36839, 72 h; method in brief: as §2
Trichoderma viride [17] = assay: Antifungal activity against Trichoderma viride IAM 5061 after 72 hrs by serial dilution technique; format: functional; details: IAM 5061, 72 h; method in brief: as §2
Mus musculus [18] = assay: Antiinflammatory activity in AKR mouse assessed as inhibition of carrageenan-induced paw edema at 0.01 mmol/kg, ip measured after 3.5 hrs of carrageenan-challenge; format: functional
Method in brief: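 AKR mice of both sexes (pregnant females excluded), 6-10 per group, fasted during the experiment. Edema induced by intradermal 0.05 mL of 2% carrageenin into the right hind paw. Compound given at 0.01 mmol/kg ip, suspended in water with Tween-80, at the same time as carrageenin.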

Listeria monocytogenes [19] = assay: Antibacterial activity against Listeria monocytogenes NCTC 7973 after 24 hr by microdilution test; format: functional; details: NCTC 7973, 24 h; method in brief: as §1
Aspergillus niger [20] = assay: Antifungal activity against Aspergillus niger ATCC 6275 after 72 hrs by serial dilution technique; format: functional; details: ATCC 6275, 72 h; method in brief: as §2
Escherichia coli [21] = assay: Antibacterial activity against Escherichia coli ATCC 35210 after 24 hr by microdilution test; format: functional; details: ATCC 35210, 24 h; method in brief: as §1
Penicillium ochrochloron [22] = assay: Fungicidal activity against Penicillium ochrochloron ATCC 9112 after 72 hrs by serial subcultivation method; format: functional; details: ATCC 9112, 72 h
Staphylococcus aureus [23] = assay: Bactericidal activity against Staphylococcus aureus ATCC 6538 after 72 hrs by serial subcultivation method; format: functional; details: ATCC 6538, 72 h
Mus musculus [24] = assay: Acute toxicity in AKR mouse up to 0.5 mmol/kg, ip; format: organism-based; details: in vivo
Pseudomonas aeruginosa [25] = assay: Antibacterial activity against Pseudomonas aeruginosa ATCC 27853 after 24 hr by microdilution test; format: functional; details: ATCC 27853, 24 h; method in brief: as §1
Aspergillus fumigatus [26] = assay: Antifungal activity against Aspergillus fumigatus after 72 hrs by serial dilution technique; format: functional; method in brief: as §2
Micrococcus flavus [27] = assay: Antibacterial activity against Micrococcus flavus ATCC 10240 after 24 hr by microdilution test; format: functional; details: ATCC 10240, 24 h; method in brief: as §1
Pseudomonas aeruginosa [28] = assay: Bactericidal activity against Pseudomonas aeruginosa ATCC 27853 after 72 hrs by serial subcultivation method; format: functional; details: ATCC 27853, 72 h

Compound | IC50 [1] [µM] | MFC (Aspergillus niger [2]) [µM] | MBC (Bacillus cereus [3]) [µM] | MFC (Talaromyces funiculosus [4]) [µM] | MFC (Trichoderma viride [5]) [µM] | MFC (Aspergillus flavus [6]) [µM] | MIC (Bacillus cereus [7]) [µM] | MBC (Escherichia coli [8]) [µM] | MIC (Staphylococcus aureus [9]) [µM] | MIC (Penicillium ochrochloron [10]) [µM] | inhibition [11] [%] | MIC (Aspergillus flavus [12]) [µM] | MBC (Micrococcus flavus [13]) [µM] | MBC (Listeria monocytogenes [14]) [µM] | MFC (Aspergillus fumigatus [15]) [µM] | MIC (Talaromyces funiculosus [16]) [µM] | MIC (Trichoderma viride [17]) [µM] | inhibition in vivo at 10 µmol/kg (Mus musculus [18]) [%] | MIC (Listeria monocytogenes [19]) [µM] | MIC (Aspergillus niger [20]) [µM] | further results
O=C1N/C(=N\c2nc(-c3ccccc3)cs2)S/C1=C\c1cccc(Cl)c1 | 88 | 25.2 (≈ 10 µg/mL) | 25.2 (≈ 10 µg/mL) | 25.2 (≈ 10 µg/mL) | 25.2 (≈ 10 µg/mL) | 25.2 (≈ 10 µg/mL) | 25.2 (≈ 10 µg/mL) | 50.4 (≈ 20.1 µg/mL) | 25.2 (≈ 10 µg/mL) | 19 (≈ 7.56 µg/mL) | 65 | 19 (≈ 7.56 µg/mL) | 50.4 (≈ 20.1 µg/mL) | 50.4 (≈ 20.1 µg/mL) | 25.2 (≈ 10 µg/mL) | 19 (≈ 7.56 µg/mL) | 12.6 (≈ 5.01 µg/mL) | 51 | 25.2 (≈ 10 µg/mL) | 19 (≈ 7.56 µg/mL) | MIC (Escherichia coli [21]): 25.2 µM (≈ 10 µg/mL); MFC (Penicillium ochrochloron [22]): 25.2 µM (≈ 10 µg/mL); MBC (Staphylococcus aureus [23]): 50.4 µM (≈ 20.1 µg/mL); Activity (Mus musculus [24]): Non-toxic; MIC (Pseudomonas aeruginosa [25]): 25.2 µM (≈ 10 µg/mL); MIC (Aspergillus fumigatus [26]): 19 µM (≈ 7.56 µg/mL); MIC (Micrococcus flavus [27]): 25.2 µM (≈ 10 µg/mL); MBC (Pseudomonas aeruginosa [28]): 50.4 µM (≈ 20.1 µg/mL)
Cc1csc(/N=C2\NC(=O)/C(=C/c3ccccc3Cl)S2)n1 | 79 | 20.9 (≈ 7.02 µg/mL) | 119 (≈ 40 µg/mL) | 20.9 (≈ 7.02 µg/mL) | 20.9 (≈ 7.02 µg/mL) | 20.9 (≈ 7.02 µg/mL) | 59.6 (≈ 20 µg/mL) | 119 (≈ 40 µg/mL) | 59.6 (≈ 20 µg/mL) | 14.9 (≈ 5 µg/mL) | 97 | 20.9 (≈ 7.02 µg/mL) | 59.6 (≈ 20 µg/mL) | 119 (≈ 40 µg/mL) | 20.9 (≈ 7.02 µg/mL) | 17.9 (≈ 6.01 µg/mL) | 17.9 (≈ 6.01 µg/mL) | 43 | 119 (≈ 40 µg/mL) | 14.9 (≈ 5 µg/mL) | MIC (Escherichia coli [21]): 119 µM (≈ 40 µg/mL); MFC (Penicillium ochrochloron [22]): 20.9 µM (≈ 7.02 µg/mL); MBC (Staphylococcus aureus [23]): 119 µM (≈ 40 µg/mL); Activity (Mus musculus [24]): Non-toxic; MIC (Pseudomonas aeruginosa [25]): 59.6 µM (≈ 20 µg/mL); MIC (Aspergillus fumigatus [26]): 17.9 µM (≈ 6.01 µg/mL); MIC (Micrococcus flavus [27]): 29.8 µM (≈ 10 µg/mL); MBC (Pseudomonas aeruginosa [28]): 119 µM (≈ 40 µg/mL)
Cc1csc(/N=C2\NC(=O)/C(=C/c3ccc(Cl)cc3)S2)n1 | 76 | 15.2 (≈ 5.1 µg/mL) | 30 (≈ 10.1 µg/mL) | 15.2 (≈ 5.1 µg/mL) | 15.2 (≈ 5.1 µg/mL) | 15.2 (≈ 5.1 µg/mL) | 30 (≈ 10.1 µg/mL) | 240 (≈ 80.6 µg/mL) | 120 (≈ 40.3 µg/mL) | 7.6 (≈ 2.55 µg/mL) | 74 | 15.2 (≈ 5.1 µg/mL) | 60 (≈ 20.2 µg/mL) | 60 (≈ 20.2 µg/mL) | 15.2 (≈ 5.1 µg/mL) | 7.6 (≈ 2.55 µg/mL) | 7.6 (≈ 2.55 µg/mL) | 42 | 30 (≈ 10.1 µg/mL) | 15.2 (≈ 5.1 µg/mL) | MIC (Escherichia coli [21]): 120 µM (≈ 40.3 µg/mL); MFC (Penicillium ochrochloron [22]): 15.2 µM (≈ 5.1 µg/mL); MBC (Staphylococcus aureus [23]): 240 µM (≈ 80.6 µg/mL); Activity (Mus musculus [24]): Non-toxic; MIC (Pseudomonas aeruginosa [25]): 30 µM (≈ 10.1 µg/mL); MIC (Aspergillus fumigatus [26]): 15.2 µM (≈ 5.1 µg/mL); MIC (Micrococcus flavus [27]): 30 µM (≈ 10.1 µg/mL); MBC (Pseudomonas aeruginosa [28]): 120 µM (≈ 40.3 µg/mL)

Reference: ChEMBL document CHEMBL2311431, “Synthesis and biological evaluation of some 5-arylidene-2-(1,3-thiazol-2-ylimino)-1,3-thiazolidin-4-ones as dual anti-inflammatory/antimicrobial agents” (Bioorg Med Chem, 2013)
